Reference: PMC4397581 (Nature chemical biology, 2015)

Columns and labels:
mouse neutrophils = experiment: Mouse NET assay; assay type: cell-based; conditions: 10 µM pre-treatment, ionomycin
In short: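 Mouse peripheral blood neutrophils were isolated by density centrifugation plus hypotonic lysis (>90% pure). They were settled 15 min on uncoated glass-bottom wells in RPMI/10 mM HEPES at 37 °C, given compound or vehicle for 20 min, then stimulated with 4 µM ionomycin for 2 h at 37 °C. Cells were fixed in 2% PFA overnight at 4 °C, permeabilised, blocked, and stained with anti-citrullinated H3 (0.3 µg/mL, overnight 4 °C), a fluorescent secondary and Hoechst 33342. Fluorescence microscopy was used for blinded scoring of H3Cit+ cells and spread NETs by nuclear morphology.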

human neutrophils = experiment: Human NET assay; assay type: cell-based; conditions: S. aureus, 5 bacteria per neutrophil, versus vehicle
In short: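 S. aureus was grown 20 h shaking in LB at 37 °C, washed in ice-cold PBS and added at 5× MOI for 3 h at 37 °C. Cells were fixed in 2% PFA and stained with Hoechst 33342. Confocal imaging was used, with algorithmic classification as lobulated, delobulated or diffused NETs, from 60 fields across 3 wells per treatment.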

PAD4 = PAD4 (Homo sapiens, UniProt Q9UM07); experiment: PAD4 FP binding assay; conditions: 10 nM GSK215, mean of replicates
Chain of PAD4 (Q9UM07 whole entry): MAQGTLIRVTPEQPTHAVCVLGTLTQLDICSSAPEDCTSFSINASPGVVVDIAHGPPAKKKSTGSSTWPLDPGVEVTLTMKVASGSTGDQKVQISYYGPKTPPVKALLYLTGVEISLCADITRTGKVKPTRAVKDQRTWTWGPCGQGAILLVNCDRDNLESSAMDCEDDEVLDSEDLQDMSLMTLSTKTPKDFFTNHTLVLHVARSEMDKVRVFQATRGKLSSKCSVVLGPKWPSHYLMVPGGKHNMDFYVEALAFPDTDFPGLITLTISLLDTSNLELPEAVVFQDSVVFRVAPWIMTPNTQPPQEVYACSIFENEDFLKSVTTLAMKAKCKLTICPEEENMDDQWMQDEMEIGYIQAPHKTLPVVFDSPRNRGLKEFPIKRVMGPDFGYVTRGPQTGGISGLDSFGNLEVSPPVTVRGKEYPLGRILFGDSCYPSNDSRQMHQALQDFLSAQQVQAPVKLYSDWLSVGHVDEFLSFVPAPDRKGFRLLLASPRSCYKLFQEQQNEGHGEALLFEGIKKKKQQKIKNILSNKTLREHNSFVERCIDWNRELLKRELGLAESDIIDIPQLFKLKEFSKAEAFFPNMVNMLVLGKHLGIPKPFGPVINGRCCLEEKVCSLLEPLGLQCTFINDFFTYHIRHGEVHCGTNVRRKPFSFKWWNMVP

[1] = tested on: histone deacetylases 1–11; experiment: Histone deacetylase selectivity; assay type: biochemical; conditions: for inhibition of histone deacetylases 1–11: at 100 µM; for Activation of HDACs: up to 100 µM
[2] = tested on: panel of 50 unrelated proteins; experiment: Off-target panel

| IC50 (PAD4; PAD4 FP Binding Assay IC50, 0 mM Ca, 0 mM Ca) | IC50 (PAD4; PAD4 FP Binding Assay IC50, 2 mM Ca, 2 mM Ca) | SMILES | Histone H3 citrullination (mouse neutrophils) | NET formation (mouse neutrophils) | Diffused NETs (human neutrophils) | inhibition of histone deacetylases 1–11 [1] | Activation of HDACs [1] | Off-target activity against a panel of 50 unrelated proteins [2] |
| --- | --- | --- | --- | --- | --- | --- | --- | --- |
|  |  | CCn1c(-c2nc3ccc(C(=O)N4CCCC(N)C4)cc3n2C)cc2ccccc21 (centres unmarked) [GSK106, (3-Aminopiperidin-1-yl)(2-(1-ethyl-1H–indol-2-yl)-1-methyl-1H-benzo[d]imidazol-6-yl)methanone] | ineffective | ineffective | ineffective |  |  |  |
| 0.2 µM | 1 µM | CCn1c(-c2nc3cc(C(=O)N4CCC[C@@H](N)C4)cc(OC)c3n2C)cc2cccnc21 [GSK199, (R)-(3-Aminopiperidin-1-yl)(2-(1-ethyl-1H-pyrrolo[2,3-b]pyridin-2-yl)-7-methoxy-1-methyl-1H-benzo[d]imidazol-5-yl)methanone] | produced the same effect | produced the same effect | less marked inhibition | < 50% | partial activation of HDACs 1 and 8 at high concentrations | negligible off-target activity |
|  |  | COc1cc(C(=O)N2CC[C@@H](O)[C@@H](N)C2)cc2nc(-c3cc4ccccc4n3CC3CC3)n(C)c12 [GSK484, ((3S,4R)-3-Amino-4-hydroxypiperidin-1-yl)(2-(1-(cyclopropylmethyl)-1H-indol-2-yl)-7-methoxy-1-methyl-1H-benzo[d]imidazol-5-yl)methanone] | dramatically diminished | dramatically diminished | clear, statistically-significant reduction | < 50% | no activation across HDACs 1–11 | negligible off-target activity |
